GASC1 inh – inhibitors of human demethylase GASC-1 KDM4C | AID 720574 | GST-KDM4C 2-372, H3K9me3 peptide, LANCE TR-FRET | inhibition, % at 12.5 µM | 96,000 compounds, 0.15% hits | Q9H3R0;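 active = mean replicate inhibition above about 25%, with at least 55% of replicates also reaching it, limit read from the data, passing the limit was not always enough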
Target sequence (Q9H3R0 2-372 limits assumed): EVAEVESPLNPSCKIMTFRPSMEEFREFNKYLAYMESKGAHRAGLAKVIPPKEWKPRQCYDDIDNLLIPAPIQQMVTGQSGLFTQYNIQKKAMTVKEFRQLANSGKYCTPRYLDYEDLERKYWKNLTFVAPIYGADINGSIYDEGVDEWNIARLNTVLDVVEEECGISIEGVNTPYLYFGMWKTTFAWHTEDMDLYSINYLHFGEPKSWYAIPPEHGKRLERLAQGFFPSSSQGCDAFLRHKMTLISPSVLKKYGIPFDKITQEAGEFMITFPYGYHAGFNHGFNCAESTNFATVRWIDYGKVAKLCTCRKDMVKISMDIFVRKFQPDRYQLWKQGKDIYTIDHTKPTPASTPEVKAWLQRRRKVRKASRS
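Test system: N-terminal GST-fused human GASC-1 (KDM4C) fragment, residues 2-372; quantity: GASC-1 enzyme at 10 nM final in reaction; dosing: single dose; schedule: 30 min demethylation and 1 h detection at room temperature; signal: LANCE TR-FRET, excitation 340 nm, emissions 618 and 671 nm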
IDH1 mut inh – inhibitors of human IDH1 R132H; O75874; IDH1 R132H reductase, diaphorase/resazurin fluorescence, 60 min; inhibition, % at 10 µM; 70,000 compounds, 0.18% hits; in the data active = inhibition above about 34%;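 also: 0% = DMSO and 100% = no enzyme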
Pf Dd2 growth – P. falciparum Dd2 growth inhibition | SYBR Green, 72 h; hits give low values | activity change, % at 10 µM | 94,000 compounds, 2.3% hits; in the data active = activity change below about -80%
* hit, by the source's call. This is one part of a sample in which hits are shown more often than they occur.

Screening C[C@H]1CN([C@@H](C)CO)C(=O)c2cc(Br)cnc2O[C@H]1CN(C)C(=O)c1ccc(F)cc1 returned GASC1 inh -2.4, IDH1 mut inh -0.8 and Pf Dd2 growth 31.2.
For COCC(=O)Nc1ccc2c(c1)C(=O)N(C)C[C@H](OC)[C@H](C)CN(CCC(F)(F)F)[C@@H](C)CO2 the results were GASC1 inh -1.7, IDH1 mut inh 0.0 and Pf Dd2 growth -6.0.
Screening C/C=C/c1ccc([C@H]2[C@@H](CO)N(CC3CCCC3)[C@@H]2CNC(=O)NC(C)C)cc1 returned GASC1 inh -0.9 and Pf Dd2 growth -94.0*.
COc1ccc(S(=O)(=O)N2CC[C@@H]3[C@@H](CO)Nc4ccc(-c5ccc(C#N)cc5)cc4[C@@H]32)cc1 was read as GASC1 inh 0.0 and Pf Dd2 growth -81.2*.
`C[C@H](CO)N1C[C@H](C)[C@@H](CN(C)S(=O)(=O)c2ccc(F)cc2)OCCCC[C@H](C)Oc2ccc(NC(=O)Cc3ccccc3)cc2C1=O` gave GASC1 inh 0.5, IDH1 mut inh 1.8 and Pf Dd2 growth -65.2.
`C[C@@H]1CN([C@H](C)CO)C(=O)c2c(c3ccccc3n2C)-c2ccccc2CO[C@@H]1CN(C)C(=O)Nc1cccc(F)c1` gave GASC1 inh -2.5, IDH1 mut inh 0.8 and Pf Dd2 growth -53.0.
Screening CCCC(=O)Nc1ccc2c(c1)C(=O)N(C)[C@H]1CC[C@@H](CC(=O)NCc3ccccc3)O[C@H]1CO2 returned GASC1 inh 1.4 and Pf Dd2 growth -10.9.
Screening C[C@@H]1CN([C@@H](C)CO)C(=O)Cc2cc(NC(=O)Nc3ccc(F)cc3)ccc2O[C@@H]1CN(C)Cc1ccc(-c2ccccc2)cc1 returned GASC1 inh -1.3, IDH1 mut inh 2.5 and Pf Dd2 growth 18.7.
Screening C[C@@H]1CN([C@H](C)CO)C(=O)c2cc(NS(=O)(=O)c3cccs3)ccc2O[C@@H](C)CCCCO[C@@H]1CN(C)S(C)(=O)=O returned GASC1 inh 2.3, IDH1 mut inh -0.3 and Pf Dd2 growth -2.2.
Screening C[C@@H]1CN([C@@H](C)CO)C(=O)Cc2cc(NC(=O)NC3CCCCC3)ccc2O[C@H]1CN(C)C(=O)Nc1cccc2ccccc12 returned GASC1 inh -2.3, IDH1 mut inh -0.3 and Pf Dd2 growth -91.7*.
O=C(CCc1ccc(O)cc1)CC(O)CCc1ccc(O)c(O)c1 (stereo not given) was read as IDH1 mut inh 54.1*.
`C[C@@H]1CN([C@@H](C)CO)C(=O)c2cc(NC(=O)Nc3ccc(F)cc3)ccc2O[C@@H](C)CCCCO[C@@H]1CN(C)CC1CCCCC1` gave GASC1 inh -0.1, IDH1 mut inh 0.0 and Pf Dd2 growth inconclusive.
For C[C@H](CO)N1C[C@H](C)[C@H](CN(C)Cc2ccc3c(c2)OCO3)Oc2ccc(NC(=O)Cc3ccccc3)cc2CC1=O the results were GASC1 inh -0.1, IDH1 mut inh -5.1 and Pf Dd2 growth -27.9.
C[C@@H]1CCCCO[C@@H](CN(C)C(=O)Nc2ccc(C(F)(F)F)cc2)[C@H](C)CN([C@@H](C)CO)C(=O)c2cc(NC(=O)Nc3ccccc3)ccc2O1 was read as GASC1 inh -0.2, IDH1 mut inh -0.7 and Pf Dd2 growth -28.4.
C[C@@H]1CCCCO[C@H](CN(C)Cc2ccc(C(=O)O)cc2)[C@H](C)CN([C@H](C)CO)C(=O)c2cc(NC(=O)NC3CCCCC3)ccc2O1 was read as GASC1 inh 3.1, IDH1 mut inh 3.0 and Pf Dd2 growth -50.0.
Screening C[C@@H]1CN([C@@H](C)CO)C(=O)c2cccc(NC(=O)c3nc4ccccc4s3)c2O[C@H]1CN(C)C(=O)Nc1ccc2c(c1)OCO2 returned GASC1 inh -1.0, IDH1 mut inh -0.4 and Pf Dd2 growth -89.7*.
`C[C@H]1CN([C@@H](C)CO)C(=O)Cc2cc(NC(=O)Nc3cccc4ccccc34)ccc2O[C@@H]1CN(C)CC1CCCCC1` gave GASC1 inh -2.0, IDH1 mut inh 1.1 and Pf Dd2 growth -25.6.
Screening O=C(C1CCCC1)N1CC(=O)N2[C@H](CO)[C@H](c3ccc(-c4cccnc4)cc3)[C@H]2C1 returned GASC1 inh -1.1 and Pf Dd2 growth -90.5*.
C[C@@H]1CCCCO[C@H](CN(C)Cc2ccc3c(c2)OCO3)[C@H](C)CN([C@H](C)CO)C(=O)c2cc(NC(=O)Nc3cccc4ccccc34)ccc2O1 was read as GASC1 inh -2.5 and Pf Dd2 growth -84.4*.
Cc1ccc(S(=O)(=O)Nc2ccc3c(c2)C(=O)N([C@H](C)CO)C[C@@H](C)[C@@H](CN(C)S(=O)(=O)c2ccc(Cl)cc2)OCCCC[C@H](C)O3)cc1 was read as GASC1 inh 1.4 and Pf Dd2 growth -85.6*.
Cc1ccccc1-c1cnc2c(c1)C(=O)N([C@@H](C)CO)C[C@H](C)[C@H](CN(C)C(=O)c1cccnc1)O2 was read as GASC1 inh -1.2 and IDH1 mut inh 0.0.
`N#Cc1cccc(-c2ccc(C3[C@@H]4CN(C(=O)Nc5ccccc5)C[C@H]3N4)cc2)c1` (stereo not given in full) gave GASC1 inh 1.2 and Pf Dd2 growth -30.7.
Screening COc1ccc(CN(C)C[C@H]2OCCCC[C@@H](C)Oc3ccc(NC(=O)Nc4cccc5ccccc45)cc3C(=O)N([C@@H](C)CO)C[C@@H]2C)cc1 returned GASC1 inh 8.1 and Pf Dd2 growth -89.5*.
For C[C@H]1CCCCO[C@@H](CN(C)CC2CCCCC2)[C@@H](C)CN([C@@H](C)CO)C(=O)c2cc(NC(=O)Nc3ccc(F)cc3)ccc2O1 the results were GASC1 inh 0.7, IDH1 mut inh 0.0 and Pf Dd2 growth -84.8*.
Screening COC(=O)c1ccc(CN2CC(=O)N3[C@@H](CO)[C@H](c4ccc(-c5ccccc5F)cc4)[C@@H]3C2)cc1 returned GASC1 inh 0.8 and Pf Dd2 growth 5.8.
Screening C[C@H]1CN([C@@H](C)CO)C(=O)CCCn2cc(nn2)CO[C@H]1CN(C)S(=O)(=O)c1ccccc1C#N returned GASC1 inh 1.1 and Pf Dd2 growth 50.9.
`Cc1ccc(S(=O)(=O)N(C)C[C@@H]2OCCCC[C@H](C)Oc3ccc(NS(=O)(=O)c4ccc(Cl)cc4)cc3C(=O)N([C@H](C)CO)C[C@@H]2C)cc1` gave GASC1 inh -1.6, IDH1 mut inh 0.2 and Pf Dd2 growth -46.0.
For COc1ccc2c3c([nH]c2c1)[C@H](CO)N(Cc1ccc(Cl)cc1)CC31CCN(C(=O)CN(C)C)CC1 the results were GASC1 inh -2.1 and Pf Dd2 growth inconclusive.
`C/C=C/c1ccc([C@H]2[C@@H](CO)N(CC3CC3)[C@H]2CNS(C)(=O)=O)cc1` gave GASC1 inh -1.3 and Pf Dd2 growth -12.2.
`C[C@@H]1CCCCO[C@@H](CN(C)S(=O)(=O)c2ccccc2)[C@H](C)CN([C@@H](C)CO)C(=O)c2cc(NC(=O)c3ccccc3)ccc2O1` gave GASC1 inh -1.3 and Pf Dd2 growth -37.9.
Screening COc1ccc2c3c([nH]c2c1)[C@H](CO)N(C(=O)CN(C)C)CC31CCN(CC2CC2)CC1 returned GASC1 inh 0.8 and Pf Dd2 growth 3.4.
For COc1ccc2c3c(n(C)c2c1)[C@@H](CO)NCC31CN(Cc2ccc(Cl)cc2)C1 the results were GASC1 inh -1.1 and Pf Dd2 growth -56.7.
CCC(=O)N1CCC2(CC1)CN(Cc1ccc3c(c1)OCO3)[C@@H](CO)c1c2c2ccc(OC)cc2n1C was read as GASC1 inh 1.0 and Pf Dd2 growth -91.0*.

Screens: PubChem, Broad Institute
